{"source": "paper PMC7306618", "about": "(CPT: Pharmacometrics & Systems Pharmacology, 2020)", "key": {"[1]": {"experiment": "Physicochemical properties of fenebrutinib"}, "[2]": {"experiment": "Free fraction in plasma and blood/plasma partition ratio", "type": "in vitro ADME"}, "[3]": {"experiment": "MDCK cell monolayer apparent permeability", "type": "in vitro ADME, Canine", "conditions": "dog, MDCK", "how_it_was_run": "(§1)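 Apparent permeability of test compound measured across MDCK monolayers alone and at various H‐β‐CD concentrations. These included a 46:1 H‐β‐CD:compound molar ratio, matching ~8 g H‐β‐CD per oral-solution dose with a 100 mg tablet. Change expressed relative to no H‐β‐CD. MDCK Papp was also scaled (scalar 3.9) to human jejunal Peff.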"}, "[4]": {"system": "Madin‐Darby Canine Kidney (MDCK) cell monolayer", "experiment": "MDCK cell monolayer apparent permeability", "type": "in vitro ADME", "conditions": "molar ratio H‐β‐CD to fenebrutinib 46:1", "how_it_was_run": "as §1"}, "[5]": {"target": "T1, human BCRP (Homo sapiens, UniProt Q9UNQ0)", "T1 sequence (Q9UNQ0 1-655)": "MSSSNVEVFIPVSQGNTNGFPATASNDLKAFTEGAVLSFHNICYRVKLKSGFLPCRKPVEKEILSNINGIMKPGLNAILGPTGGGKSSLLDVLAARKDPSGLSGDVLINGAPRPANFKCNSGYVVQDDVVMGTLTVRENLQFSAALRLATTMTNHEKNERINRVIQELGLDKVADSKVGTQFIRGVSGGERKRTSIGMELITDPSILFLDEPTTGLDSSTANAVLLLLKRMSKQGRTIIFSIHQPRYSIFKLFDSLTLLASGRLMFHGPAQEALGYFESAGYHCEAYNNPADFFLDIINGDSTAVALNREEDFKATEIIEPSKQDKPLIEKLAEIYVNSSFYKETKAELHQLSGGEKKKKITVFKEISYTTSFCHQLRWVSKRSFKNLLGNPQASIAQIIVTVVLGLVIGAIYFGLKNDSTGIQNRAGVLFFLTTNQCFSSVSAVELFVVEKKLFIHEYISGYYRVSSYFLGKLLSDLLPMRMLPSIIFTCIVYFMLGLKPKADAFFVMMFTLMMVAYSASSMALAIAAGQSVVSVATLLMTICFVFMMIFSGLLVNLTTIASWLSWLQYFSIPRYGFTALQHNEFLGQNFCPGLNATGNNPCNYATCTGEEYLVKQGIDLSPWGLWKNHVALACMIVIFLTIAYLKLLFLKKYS", "experiment": "Inhibition of BCRP-mediated efflux in MDCKII cells", "type": "cell-based", "how_it_was_run": "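Unbound inhibition constants (OATP1B1/1B3 uptake; BCRP efflux) derived as in vitro IC50/2, then corrected by plasma unbound fraction. This was done because the unbound fraction in the transporter incubation was not measured. Values served as gut and liver transporter inputs to the PBPK model.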"}, "[6]": {"experiment": "Fenebrutinib PBPK model parameters", "set-up": "species or system human"}, "[7]": {"experiment": "Phase I PK of fenebrutinib", "type": "in vivo, human", "how_it_was_run": "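Oral dosing in phase I studies as solution, capsule (single and multiple-day) and 200 mg tablet. Plasma concentration–time data were used to estimate total clearance and apparent steady-state volume of distribution (Vss/F).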"}, "[8]": {"experiment": "Human mass balance study", "type": "in vivo"}, "[9]": {"system": "CYP3A", "experiment": "Clinical DDI study Part 4: effect of itraconazole on fenebrutinib PK", "type": "in vivo, human", "conditions": "200 mg itraconazole solution once daily × 8 days; fenebrutinib 100 mg"}, "[10]": {"type": "in vivo, dogs", "conditions": "dog, oral tablets, co‐administration with H‐β‐CD"}, "[11]": {"experiment": "Fenebrutinib–H‐β‐CD complexation in vitro", "type": "physicochemical", "conditions": "estimated from in vitro experiment"}, "[12]": {"target": "T1, human BCRP", "conditions": "read-out: IC50 BCRP‐mediated efflux; cited from earlier work"}, "[13]": {"system": "CYP3A", "conditions": "time‐dependent inhibition, cited from earlier work"}, "[14]": {"system": "OATP1B", "conditions": "rosuvastatin + fenebrutinib vs rosuvastatin alone; cited from earlier work"}, "[15]": {"system": "OATP1B1/3 and BCRP", "conditions": "fenebrutinib 200 mg twice daily for 10 days; cited from earlier work"}}, "note": "Several values for one entry are separate records, joined by “and”; a condition that tells them apart may be missing. Equal values may be shown once.", "data": [{"molecule": "C[C@H]1CN(C2COC2)CCN1c1ccc(Nc2cc(-c3ccnc(N4CCn5c(cc6c5CC(C)(C)C6)C4=O)c3CO)cn(C)c2=O)nc1", "note": "[fenebrutinib]", "values": [{"measurement": "pK a1", "setting": "[1]; diprotic base", "value": 5}, {"measurement": "pK a2", "setting": "[1]; diprotic base", "value": 3.7}, {"measurement": "logP", "setting": "[1]; octanol/water", "value": 3.3}, {"measurement": "pH solubility profile", "setting": "[1]; pH 2.3", "value": 35.9}, {"measurement": "pH solubility profile", "setting": "[1]; pH 2.6", "value": 5.67}, {"measurement": "pH solubility profile", "setting": "[1]; pH 3.0", "value": 1.44}, {"measurement": "pH solubility profile", "setting": "[1]; pH 3.8", "value": 0.032}, {"measurement": "pH solubility profile", "setting": "[1]; pH 5.0", "value": 0.001}, {"measurement": "pH solubility profile", "setting": "[1]; pH 6.1", "value": 0.001}, {"measurement": "B/P", "setting": "[2]", "value": 0.61}, {"measurement": "Papp", "setting": "[3]", "value": 15.1, "unit": "×10⁻⁶ cm/s"}, {"measurement": "Decrease in Papp relative to that without H‐β‐CD", "setting": "[4]", "value": "~ 15 fold"}, {"measurement": "Ki", "setting": "[5]", "value": 0.926, "unit": "µM"}, {"measurement": "Hepatic clearance as share of total CL", "setting": "[6]; assigned in model", "value": "~ 95%"}, {"measurement": "clearance", "setting": "[6]; human", "value": 18.3, "unit": "mL/min"}, {"measurement": "CL/F", "setting": "[7]; estimated from phase I PK data", "value": "~ 80 L/hour"}, {"measurement": "Vd/F", "setting": "[7]; human, plasma, oral", "value": "~13.4", "unit": "L/kg"}, {"measurement": "Share of elimination through metabolic pathway (f m)", "setting": "[8]", "value": "> 90", "unit": "%"}, {"measurement": "Observed change in Tmax with itraconazole", "setting": "[9]", "value": "delay"}, {"measurement": "Observed decrease in Cmax with itraconazole", "setting": "[9]", "value": "~ 11% and 11%"}, {"measurement": "Observed increase in AUC0‐t with itraconazole", "setting": "[9]", "value": "2.28 fold and ~ 2.3 fold"}, {"measurement": "Apparent rate and extent of absorption in the presence of H‐β‐CD", "setting": "[10]", "value": "substantially decreased"}, {"measurement": "Kcomplex with H‐β‐CD", "setting": "[11]", "value": 27000, "unit": "M⁻¹"}, {"measurement": "IC50", "setting": "[12]", "value": 9.4, "unit": "µM"}, {"measurement": "Ki", "setting": "[13]; read-out: CYP3A TDI K I (apparent)", "value": 7.9, "unit": "µM"}, {"measurement": "CYP3A TDI K inact", "setting": "[13]", "value": 0.684, "unit": "h⁻¹"}, {"measurement": "CYP3A k inact", "setting": "[13]", "value": 0.0114, "unit": "min⁻¹"}, {"measurement": "Effect of multiple doses on plasma concentration‐time profiles of CP‐I and CP‐III", "setting": "[14]", "value": "comparable"}]}, {"molecule": "CC(C)c1nc(N(C)S(C)(=O)=O)nc(-c2ccc(F)cc2)c1/C=C/[C@@H](O)C[C@@H](O)CC(=O)O", "note": "[rosuvastatin]", "values": [{"measurement": "Observed increase in AUC0–t with fenebrutinib", "setting": "[15]", "value": "~2.6", "unit": "fold"}, {"measurement": "Observed increase in Cmax with fenebrutinib", "setting": "[15]", "value": "~ 5 fold"}]}]}
